Results: ChEMBL document CHEMBL1141667, “Synthesis and antimicrobial activities of 7-O-modified genistein derivatives” (2008)
In brackets after ≈: the same amount, converted by molar mass.

The molecules below were run on Staphylococcus aureus (assay: Antibacterial activity against Staphylococcus aureus after 24 hrs by MTT assay).
Format: functional
Summary of the method: (§1)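 Broth microdilution MIC in MH medium. Compounds from a 50 mg/mL DMSO stock were serially diluted in medium. Inoculum was about 10⁵ cfu/mL, each concentration in triplicate, incubated at 37 °C for 24 h. MIC was read visually, then confirmed by adding PBS with 2 mg/mL MTT and incubating 4–5 h at room temperature. A compound-free medium control checked for any MTT effect on growth.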

Structure (SMILES) | MIC [mg/L]
O=c1c(-c2ccc(O)cc2)coc2cc(OCCCCn3ccnc3)cc(O)c12 | > 50
CCCN(CCC)CCCCOc1cc(O)c2c(=O)c(-c3ccc(O)cc3)coc2c1 | 10.5 (≈ 24.7 µM)
NC[C@H]1O[C@H](O[C@H]2[C@H](O)[C@@H](O[C@H]3O[C@H](CO)[C@@H](O)[C@H](N)[C@H]3O)[C@H](N)C[C@@H]2N)[C@H](O)[C@@H](O)[C@@H]1O [KANAMYCIN] | 1 (≈ 2.06 µM)
O=c1c(-c2ccc(O)cc2)coc2cc(OCCN3CCNCC3)cc(O)c12 | 17.5 (≈ 45.8 µM)
O=c1c(-c2ccc(O)cc2)coc2cc(O)cc(O)c12 [GENISTEIN] | > 50

More lines, now with the values ahead:

MIC [mg/L] | Structure (SMILES)
20.1 (≈ 49 µM) | O=c1c(-c2ccc(O)cc2)coc2cc(OCCCCN3CCNCC3)cc(O)c12
> 50 | O=c1c(-c2ccc(O)cc2)coc2cc(OCCCN3CCOCC3)cc(O)c12
> 50 | O=c1c(-c2ccc(O)cc2)coc2cc(OCCN3CCOCC3)cc(O)c12
27.2 (≈ 64.1 µM) | CN1CCN(CCCCOc2cc(O)c3c(=O)c(-c4ccc(O)cc4)coc3c2)CC1

The molecules below were run on Pseudomonas fluorescens (assay: Antibacterial activity against Pseudomonas fluorescens after 24 hrs by MTT assay).
Format: functional
Summary of the method: as §1

Structure (SMILES) | MIC [mg/L]
O=c1c(-c2ccc(O)cc2)coc2cc(OCCCCn3ccnc3)cc(O)c12 | > 50
CCCN(CCC)CCCCOc1cc(O)c2c(=O)c(-c3ccc(O)cc3)coc2c1 | 19.5 (≈ 45.8 µM)
NC[C@H]1O[C@H](O[C@H]2[C@H](O)[C@@H](O[C@H]3O[C@H](CO)[C@@H](O)[C@H](N)[C@H]3O)[C@H](N)C[C@@H]2N)[C@H](O)[C@@H](O)[C@@H]1O [KANAMYCIN] | 3.9 (≈ 8.05 µM)
O=c1c(-c2ccc(O)cc2)coc2cc(OCCN3CCNCC3)cc(O)c12 | 23.5 (≈ 61.5 µM)
O=c1c(-c2ccc(O)cc2)coc2cc(O)cc(O)c12 [GENISTEIN] | > 50

Further lines, results first:

MIC [mg/L] | Structure (SMILES)
37.5 (≈ 91.4 µM) | O=c1c(-c2ccc(O)cc2)coc2cc(OCCCCN3CCNCC3)cc(O)c12
> 50 | O=c1c(-c2ccc(O)cc2)coc2cc(OCCCN3CCOCC3)cc(O)c12
> 50 | O=c1c(-c2ccc(O)cc2)coc2cc(OCCN3CCOCC3)cc(O)c12
37.4 (≈ 88.1 µM) | CN1CCN(CCCCOc2cc(O)c3c(=O)c(-c4ccc(O)cc4)coc3c2)CC1

The molecules below were run on Bacillus subtilis (assay: Antibacterial activity against Bacillus subtilis after 24 hrs by MTT assay).
Format: functional
Summary of the method: as §1

Structure (SMILES) | MIC [mg/L]
O=c1c(-c2ccc(O)cc2)coc2cc(OCCCCn3ccnc3)cc(O)c12 | > 50
CCCN(CCC)CCCCOc1cc(O)c2c(=O)c(-c3ccc(O)cc3)coc2c1 | 19.5 (≈ 45.8 µM)
NC[C@H]1O[C@H](O[C@H]2[C@H](O)[C@@H](O[C@H]3O[C@H](CO)[C@@H](O)[C@H](N)[C@H]3O)[C@H](N)C[C@@H]2N)[C@H](O)[C@@H](O)[C@@H]1O [KANAMYCIN] | 1 (≈ 2.06 µM)
O=c1c(-c2ccc(O)cc2)coc2cc(OCCN3CCNCC3)cc(O)c12 | 47.5 (≈ 124 µM)
O=c1c(-c2ccc(O)cc2)coc2cc(O)cc(O)c12 [GENISTEIN] | > 50

Other lines, results leading:

MIC [mg/L] | Structure (SMILES)
15.5 (≈ 37.8 µM) | O=c1c(-c2ccc(O)cc2)coc2cc(OCCCCN3CCNCC3)cc(O)c12
> 50 | O=c1c(-c2ccc(O)cc2)coc2cc(OCCCN3CCOCC3)cc(O)c12
> 50 | O=c1c(-c2ccc(O)cc2)coc2cc(OCCN3CCOCC3)cc(O)c12
30.3 (≈ 71.4 µM) | CN1CCN(CCCCOc2cc(O)c3c(=O)c(-c4ccc(O)cc4)coc3c2)CC1

The molecules below were run on Aspergillus niger (assay: Antifungal activity against Aspergillus niger after 48 hrs by MTT assay).
Format: functional
Summary of the method: (§2)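 Antifungal MIC by microdilution in RPMI-1640 medium. Compounds came from a 50 mg/mL DMSO stock and were serially diluted. Inoculum was about 10⁵ cfu/mL, with triplicate wells per concentration, incubated at 37 °C for 48 h. MIC was judged visually, followed by PBS containing 2 mg/mL MTT for 4–5 h at room temperature for the colorimetric read. A compound-free control tested MTT interference.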

Structure (SMILES) | MIC [mg/L]
O=c1c(-c2ccc(O)cc2)coc2cc(OCCCCn3ccnc3)cc(O)c12 | > 50
CCCN(CCC)CCCCOc1cc(O)c2c(=O)c(-c3ccc(O)cc3)coc2c1 | > 50
O=c1c(-c2ccc(O)cc2)coc2cc(OCCN3CCNCC3)cc(O)c12 | > 50
O=c1c(-c2ccc(O)cc2)coc2cc(O)cc(O)c12 [GENISTEIN] | > 50

Other lines, results leading:

MIC [mg/L] | Structure (SMILES)
> 50 | O=c1c(-c2ccc(O)cc2)coc2cc(OCCCCN3CCNCC3)cc(O)c12
> 50 | O=c1c(-c2ccc(O)cc2)coc2cc(OCCCN3CCOCC3)cc(O)c12
> 50 | O=c1c(-c2ccc(O)cc2)coc2cc(OCCN3CCOCC3)cc(O)c12
> 50 | CN1CCN(CCCCOc2cc(O)c3c(=O)c(-c4ccc(O)cc4)coc3c2)CC1

These molecules were tested on Trichophyton rubrum (assay: Antifungal activity against Trichophyton rubrum after 48 hrs by MTT assay).
Format: functional
Summary of the method: as §2

Structure (SMILES) | MIC [mg/L]
O=c1c(-c2ccc(O)cc2)coc2cc(OCCCCn3ccnc3)cc(O)c12 | > 50
CCCN(CCC)CCCCOc1cc(O)c2c(=O)c(-c3ccc(O)cc3)coc2c1 | > 50
O=c1c(-c2ccc(O)cc2)coc2cc(OCCN3CCNCC3)cc(O)c12 | > 50
O=c1c(-c2ccc(O)cc2)coc2cc(O)cc(O)c12 [GENISTEIN] | > 50

Now from value to molecule:

MIC [mg/L] | Structure (SMILES)
> 50 | O=c1c(-c2ccc(O)cc2)coc2cc(OCCCCN3CCNCC3)cc(O)c12
> 50 | O=c1c(-c2ccc(O)cc2)coc2cc(OCCCN3CCOCC3)cc(O)c12
> 50 | O=c1c(-c2ccc(O)cc2)coc2cc(OCCN3CCOCC3)cc(O)c12
> 50 | CN1CCN(CCCCOc2cc(O)c3c(=O)c(-c4ccc(O)cc4)coc3c2)CC1

What follows are molecules tested on Escherichia coli (assay: Antibacterial activity against Escherichia coli after 24 hrs by MTT assay).
Format: functional
Summary of the method: as §1

Structure (SMILES) | MIC [mg/L]
O=c1c(-c2ccc(O)cc2)coc2cc(OCCCCn3ccnc3)cc(O)c12 | > 50
CCCN(CCC)CCCCOc1cc(O)c2c(=O)c(-c3ccc(O)cc3)coc2c1 | > 50
NC[C@H]1O[C@H](O[C@H]2[C@H](O)[C@@H](O[C@H]3O[C@H](CO)[C@@H](O)[C@H](N)[C@H]3O)[C@H](N)C[C@@H]2N)[C@H](O)[C@@H](O)[C@@H]1O [KANAMYCIN] | 3.9 (≈ 8.05 µM)
O=c1c(-c2ccc(O)cc2)coc2cc(OCCN3CCNCC3)cc(O)c12 | > 50
O=c1c(-c2ccc(O)cc2)coc2cc(O)cc(O)c12 [GENISTEIN] | > 50

Further lines, results first:

MIC [mg/L] | Structure (SMILES)
> 50 | O=c1c(-c2ccc(O)cc2)coc2cc(OCCCCN3CCNCC3)cc(O)c12
> 50 | O=c1c(-c2ccc(O)cc2)coc2cc(OCCCN3CCOCC3)cc(O)c12
> 50 | O=c1c(-c2ccc(O)cc2)coc2cc(OCCN3CCOCC3)cc(O)c12
> 50 | CN1CCN(CCCCOc2cc(O)c3c(=O)c(-c4ccc(O)cc4)coc3c2)CC1

The molecules below were run on Candida albicans (assay: Antifungal activity against Candida albicans after 48 hrs by MTT assay).
Format: functional
Summary of the method: as §2

Structure (SMILES) | MIC [mg/L]
O=c1c(-c2ccc(O)cc2)coc2cc(OCCCCn3ccnc3)cc(O)c12 | > 50
CCCN(CCC)CCCCOc1cc(O)c2c(=O)c(-c3ccc(O)cc3)coc2c1 | > 50
O=c1c(-c2ccc(O)cc2)coc2cc(OCCN3CCNCC3)cc(O)c12 | > 50
O=c1c(-c2ccc(O)cc2)coc2cc(O)cc(O)c12 [GENISTEIN] | > 50

The next lines start with the values.

MIC [mg/L] | Structure (SMILES)
> 50 | O=c1c(-c2ccc(O)cc2)coc2cc(OCCCCN3CCNCC3)cc(O)c12
> 50 | O=c1c(-c2ccc(O)cc2)coc2cc(OCCCN3CCOCC3)cc(O)c12
> 50 | O=c1c(-c2ccc(O)cc2)coc2cc(OCCN3CCOCC3)cc(O)c12
> 50 | CN1CCN(CCCCOc2cc(O)c3c(=O)c(-c4ccc(O)cc4)coc3c2)CC1
